Activity calls are given as the source filed them. No cut-off for these calls is given here.
Assays:
in vitro = conditions: PAMPA, pH 7.4
Homo sapiens [1] = organism: Homo sapiens; test: Inhibition of self-induced amyloid beta (1 to 42) (unknown origin) peptide aggregation at 25 uM measured after 48 hrs by thioflavin-T fluorescence assay relative to control
[2] = biological target: T1, Amine oxidase [flavin-containing] B (Homo sapiens, UniProt P27338); test: biochemical; format: cell-based, BTI
T1 sequence (P27338 whole entry): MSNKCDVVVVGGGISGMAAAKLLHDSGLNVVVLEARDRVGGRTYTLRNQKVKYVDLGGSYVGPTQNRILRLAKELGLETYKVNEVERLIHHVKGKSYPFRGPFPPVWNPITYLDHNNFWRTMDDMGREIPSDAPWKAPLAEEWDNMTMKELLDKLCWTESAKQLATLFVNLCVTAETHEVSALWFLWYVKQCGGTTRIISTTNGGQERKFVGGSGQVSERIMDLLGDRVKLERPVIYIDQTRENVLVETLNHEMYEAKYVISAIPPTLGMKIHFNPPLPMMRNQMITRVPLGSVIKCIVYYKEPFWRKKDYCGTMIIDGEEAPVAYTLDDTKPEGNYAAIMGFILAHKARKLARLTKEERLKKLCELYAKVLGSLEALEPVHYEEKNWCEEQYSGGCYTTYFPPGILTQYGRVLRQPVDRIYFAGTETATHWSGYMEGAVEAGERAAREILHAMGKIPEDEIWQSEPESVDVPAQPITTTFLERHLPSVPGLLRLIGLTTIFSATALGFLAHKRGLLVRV

Homo sapiens [3] = organism: Homo sapiens; test: Selectivity index, ratio of IC50 for recombinant human MAOA expressed in baculovirus infected BTI insect cells to IC50 for recombinant human MAOB expressed in baculovirus infected BTI insect cells
Outline: (§1)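 Recombinant human MAO-A or MAO-B with p-tyramine substrate; H2O2 production detected by Amplex Red. Compounds diluted in DMSO/PBS (final DMSO <0.1%) and incubated with enzyme and substrate 15 min at 37 °C in the dark. Fluorescence read at ex/em 545/590 nm; mean ± SD of three independent experiments.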

MAO-A = biological target: T2, MAO-A (Homo sapiens, UniProt P21397); test: Inhibition of recombinant human MAOA expressed in baculovirus infected BTI insect cells at 100 uM using p-tyramine as substrate measured after 15 mins by Amplex red reagent based fluorescence assay relative to control; conditions: probe p-tyramine
T2 sequence (P21397 whole entry): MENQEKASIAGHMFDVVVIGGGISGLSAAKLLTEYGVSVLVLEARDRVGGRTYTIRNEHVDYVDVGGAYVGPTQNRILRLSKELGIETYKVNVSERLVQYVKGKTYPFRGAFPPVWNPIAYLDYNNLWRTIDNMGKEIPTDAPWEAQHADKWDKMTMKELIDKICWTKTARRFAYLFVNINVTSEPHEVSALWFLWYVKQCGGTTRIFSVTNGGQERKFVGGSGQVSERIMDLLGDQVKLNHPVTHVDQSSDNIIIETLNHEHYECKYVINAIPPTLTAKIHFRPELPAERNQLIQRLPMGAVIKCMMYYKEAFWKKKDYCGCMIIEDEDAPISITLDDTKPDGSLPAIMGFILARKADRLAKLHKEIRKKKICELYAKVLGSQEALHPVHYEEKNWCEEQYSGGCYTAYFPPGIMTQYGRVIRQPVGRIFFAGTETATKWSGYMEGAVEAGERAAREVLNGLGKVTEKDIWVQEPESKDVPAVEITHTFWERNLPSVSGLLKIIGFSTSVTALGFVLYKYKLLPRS
Outline: as §1

[4] = biological target: T1, Amine oxidase [flavin-containing] B; test: Inhibition of recombinant human MAOB expressed in baculovirus infected BTI insect cells at 100 uM using p-tyramine as substrate measured after 15 mins by Amplex red reagent based fluorescence assay relative to control; conditions: 0.25 h
Outline: as §1

SH-SY5Y [5] = test: Neuroprotective activity against 6-OHDA-induced cell death in human SH-SY5Y cells assessed as increase in cell survival at 1.563 to 25 uM incubated for 24 hrs by MTT assay; format: functional, cell-based; conditions: dose 1.563-25 µM
Outline: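 SH-SY5Y cells co-incubated with 200 µM 6-OHDA and compound at 1.563, 3.125, 6.25, 12.5 or 25 µM for 24 h. Viability read by MTT assay against a 6-OHDA-only group. Means ± SEM of three independent experiments.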

[6] = Half life in Sprague-Dawley rat at 10 mg/kg, po administered via gavage by LC-MS/MS analysis; format: ADME, organism-based; conditions: in vivo
Outline: (§2)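 Male SD rats (n=3, 220 ± 20 g) dosed 3 mg/kg i.v. or 10 mg/kg by oral gavage. Plasma proteins precipitated with two volumes of 0.5% formic acid/acetonitrile; supernatant quantified by LC-MS/MS.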

Homo sapiens [7] = organism: Homo sapiens; test: Inhibition of self-induced amyloid beta (1 to 42) (unknown origin) peptide aggregation assessed as reduction in number of amyloid beta aggregates by TEM analysis
[8] = Clearance in Sprague-Dawley rat at 3 mg/kg, iv by LC-MS/MS analysis; format: ADME, organism-based; conditions: in vivo
Outline: as §2

[9] = AUC (0 to infinity) in Sprague-Dawley rat at 10 mg/kg, po administered via gavage by LC-MS/MS analysis; format: ADME, organism-based; design: route oral, time infinity, dose 10 mg/kg; conditions: in vivo
Outline: as §2

[10] = Tmax in Sprague-Dawley rat at 10 mg/kg, po administered via gavage by LC-MS/MS analysis; format: ADME, organism-based; conditions: in vivo
Outline: as §2

[11] = Cmax in Sprague-Dawley rat at 10 mg/kg, po administered via gavage by LC-MS/MS analysis; format: ADME, organism-based; design: route oral, dose 10 mg/kg; conditions: in vivo
Outline: as §2

SH-SY5Y [12] = test: Cytotoxicity against human SH-SY5Y cells assessed as reduction in cell viability at 25 uM after 24 hrs by MTT assay; format: cell-based
Outline: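 SH-SY5Y cells grown in DMEM with FBS, penicillin/streptomycin, 5% CO2, 37 °C. Seeded at 10,000 cells/well and exposed to compound (6.25–100 µM) for 24 h at 37 °C. MTT added for 4 h, formazan dissolved in DMSO, absorbance read at 570 nm (reference 630 nm). Mean ± SD of three independent experiments.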

[13] = biological target: T1, Amine oxidase [flavin-containing] B; test: Competitive inhibition of recombinant human MAOB expressed in baculovirus infected BTI insect cells at 2.5 to 10 nM using varying levels of p-tyramine as substrate by Lineweaver-Burk plot analysis; conditions: dose 2.5-10 nM
Outline: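 Recombinant hMAO-B initial rates measured with and without inhibitor at 2.5, 5 and 10 nM. p-Tyramine substrate at 0.05, 0.1, 0.5, 1.0, 1.5 and 3.0 mM. H2O2 production read by Amplex Red fluorescence. Mechanism taken from overlaid Lineweaver–Burk reciprocal plots.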

[14] = AUC (0 to infinity) in Sprague-Dawley rat at 3 mg/kg, iv by LC-MS/MS analysis; format: ADME, organism-based; design: time infinity, route intravenous, dose 3 mg/kg; conditions: in vivo
Outline: as §2

[15] = Cmax in Sprague-Dawley rat at 3 mg/kg, iv by LC-MS/MS analysis; format: ADME, organism-based; design: route intravenous, dose 3 mg/kg; conditions: in vivo
Outline: as §2

[16] = Half life in Sprague-Dawley rat at 3 mg/kg, iv by LC-MS/MS analysis; format: ADME, organism-based; conditions: in vivo
Outline: as §2

[17] = Oral bioavailability in Sprague-Dawley rat at 10 mg/kg administered via gavage by LC-MS/MS analysis; format: ADME, organism-based; conditions: in vivo
Outline: as §2

| SMILES | Papp at 16 h (in vitro) [×10⁻⁶ cm/s] | inhibition (Homo sapiens [1]) [%] | IC50 [2] [nM] | Ratio IC50 (Homo sapiens [3]) | inhibition at 0.25 h, 100 µM (MAO-A) [%] | also measured |
| --- | --- | --- | --- | --- | --- | --- |
| C#CCN(C)CCCCCCOc1ccc2c(c1)OCCC2=O | 8.54 | 0.66 | 117 | > 855 | 34.1 |  |
| C#CCN(C)CCCCCOc1cccc(OC)c1 | 10.5 | 22.2 | 101 | > 991 | 32.3 |  |
| CN(C)CCCN1c2ccccc2Sc2ccc(Cl)cc21 [CHLORPROMAZINE] | 7.12 |  |  |  |  |  |
| C#CCN(C)CCCCCCCCOc1ccc2c(c1)OCCC2=O | 8.91 | 0.34 | 422 | > 237 | 28.6 |  |
| C#CCN(C)CCCCCCOc1ccc2c(c1)CCCC2=O | 8.58 | 18.1 | 133 | > 751 | 25 |  |
| C#CCN(C)CCCCOc1ccc(C(C)=O)cc1 | 10.6 | 6.18 | 56.5 | > 1770 | 28.6 |  |
| C#CCN(C)CCCCOc1ccc2c(c1)CCC2=O | 9.61 | 31.3 | 366 | > 273 | 7.93 |  |
| C#CCN(C)CCCCCOc1ccc(C(C)=O)cc1OC | 12.9 | 5.74 | 6520 | > 15 | 39.5 |  |
| C#CCN(C)CCCOc1ccc2c(c1)OCCC2=O | 9.21 | 7.77 | 11400 | > 9 | 32.1 |  |
| C#CCN(C)CCCCCCOc1ccc(C(C)=O)cc1 | 8.69 | 12.7 | 20.4 | > 4900 | 37.3 |  |
| C#CCN(C)CCCCOc1ccc(C=O)c(OC)c1 | 13.1 | 0.86 |  |  | 29.4 | inhibition at 100 µM [4]: 41.2% |
| C#CCN[C@@H]1CCc2ccccc21 [RASAGILINE] |  |  |  |  | 47.9 | Activity (SH-SY5Y [5]): Active |
| C#CCN(C)CCCCCOc1ccc(C=O)c(OC)c1 | 14 | 0.82 | 5730 | > 17 | 27.1 |  |
| C[C@]12CC[C@@H]3c4ccc(O)cc4CC[C@H]3[C@@H]1CC[C@@H]2O [ESTRADIOL] | 12.4 |  |  |  |  |  |
| C#CCN(C)CCCCCOc1ccc2c(c1)OCCC2=O | 10.2 | 40.8 | 4 | > 2.5 10^4No_unit | 6.04 | Activity (SH-SY5Y [5]): Active; half-life [6]: 1.33 h; inhibition (Homo sapiens [7]): Active; CL [8]: 55.5 mL/min/kg; AUC(0-inf) [9]: 268 ng·h/mL; Tmax [10]: 0.3 h; Cmax [11]: 142 ng/mL; Activity (SH-SY5Y [12]): Non-Toxic; inhibition (INH) [13]: Active; AUC [14]: 247.74 ng·h/mL; Cmax [15]: 639 ng/mL; half-life [16]: 1.02 h; bioavailability [17]: 36.1% |
| C#CCN(C)CCCCOc1ccc2c(c1)OCCC2=O | 13.7 | 43.9 | 58.9 | > 1700 | 22.8 |  |
| C#CCN(C)CCCCCOc1ccc2c(c1)CCCC2=O | 10.6 | 10.3 | 46.3 | > 2160 | 26.1 |  |
| C#CCN(C)CCCCCCOc1ccc(C=O)c(OC)c1 | 11.2 | 0.99 | 552 | > 181 | 37.4 |  |
| C#CCN(C)CCCCCCOc1ccc2c(c1)CCC2=O | 12.8 | 0.68 | 129 | > 777 | 4.42 |  |
| C#CCN(C)CCCCCOc1ccc2c(c1)CCC2=O | 10.9 | 11.4 | 94.8 | > 1060 | 31 |  |
| C#CCN(C)CCCCCCOc1ccc2c(c1)OCC2=O | 8.3 | 9.76 | 51.9 | > 1930 | 11.7 |  |
| C#CCN(C)CCCCOc1ccc2c(c1)CCCC2=O | 8.7 | 13.4 | 72.5 | > 1380 | 30.9 |  |
| COc1cc(/C=C/C(=O)CC(=O)/C=C/c2ccc(O)c(OC)c2)ccc1O |  | 46.1 |  |  |  | inhibition (Homo sapiens [7]): Active |
| C#CCN(C)CCCCOc1ccc(C(C)=O)cc1OC | 12.5 | 21.8 | 1150 | > 87 | 21.1 |  |
